Screening data from PubChem BioAssay.
An excerpt weighted towards active compounds, which were near 2% of everything screened.
Xi reactivation: activators of inactive X chromosome reactivation, primary screen, imaging, XiGFP fibroblasts, GFP high-content imaging, set 2. activation, % at 7.58 µM. AID 743238, 2013. XiGFP mouse fibroblasts, % GFP-positive cells imaging, 3 d; cells co-treated with 5-aza-dC sensitizer; scaled so ellipticine positive control = 100%. 360,000 compounds, 0.055% hits;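 active means mean normalized replicate activation at least 10% and every replicate at or above 10%; inconclusive means only one of the two criteria met; inactive means mean below 10% and not all replicates reach 10%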;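 further: 0% = median of on-plate neutral control wells and 100% = ellipticine 6 µM median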
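System: 68-5-11 XiGFP fibroblast line; Timing: 3 days compound exposure; Compound dosing: one concentration, pinned; Benchmarks: positive control ellipticine, 6 µM final; Buffer or medium: DMEM containing 5-aza-dC.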
CASP6 VEID inh: human caspase-6 inhibitors, primary screen, biochemical, VEID-R110 fluorescence, single point, set 2. inhibition, % at 12.5 µM. P55212. purified caspase-6, Z-VEID-R110 cleavage fluorescence. 350,000 compounds, 0.53% hits;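 active means mean inhibition across replicates at least about 35%, with every replicate also reaching that limit, limit read from the data; inconclusive means only one of the two criteria met; inactive means neither criterion met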;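 further: 0% = median of neutral control wells and 100% = no fluorescence left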
Target sequence (P55212 24-179 limits assumed): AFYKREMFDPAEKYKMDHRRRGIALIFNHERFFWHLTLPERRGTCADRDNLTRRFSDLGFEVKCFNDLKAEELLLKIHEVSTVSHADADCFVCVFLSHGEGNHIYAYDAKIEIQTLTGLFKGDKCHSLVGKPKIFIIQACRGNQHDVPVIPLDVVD
Target sequence (P55212 194-293 limits assumed): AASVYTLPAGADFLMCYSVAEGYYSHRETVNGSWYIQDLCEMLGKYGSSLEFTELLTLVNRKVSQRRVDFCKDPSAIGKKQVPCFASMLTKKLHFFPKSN
DENV2 CPE rescue: inhibitors of DENV2 cytopathic effect, primary screen, cell-based, plate reader, single concentration; DENV2-infected cells, cytopathic effect rescue; 350,000 compounds, 1.7% hits; AID 651640, 2012; CPE inhibition, % at 9.99 µM; in the data active means CPE inhibition above about 20%, passing the limit was not always enough; inconclusive means no clear call, values can overlap the other calls; tested in BHK-21 cells;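 further: 0% = median of neutral control wells and 100% = median of positive control wells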
FN deposit inh: inhibitors of fibronectin matrix deposition, primary screen, AH1F cells, Alexa488-fibronectin fluorescence, plate reader. inhibition, % at 12.6 µM. 350,000 compounds, 0.086% hits. AH1F fibroblasts, overnight;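 active means mean inhibition across replicates of 30% or more, regardless of how many single replicates reach that level; inconclusive means mean under 30% yet at least half of replicates reach 30%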;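 further: positive control wells lacked labelled fibronectin entirely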
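Schedule: 1 h cell adhesion before compound, then overnight fibronectin incubation; test system: AH1F fibroblast monolayer depositing Alexa488-labelled fibronectin into matrix; quantity: 10000 AH1F cells per well; probe or stimulus: fluorescent fibronectin at 24 nM final; signal: fluorescence, ex 485 nm, em 525 nm; evaluation: percent inhibition as loss of matrix-bound fibronectin fluorescence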
CaV13 FRET inh: Primary screen for inhibitors of IQ motif and Ca2+-dependent inactivation inhibitor domain binding in CACNA1D, Förster resonance energy transfer in living cells, …. HEK cells, CFP/YFP FRET ICDI-IQ, plate reader, 10 min; percent FRET-ratio fall versus neutral wells. inhibition, % at 12.3 µM. 340,000 compounds, 0.098% hits;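 active means mean replicate inhibition of at least 30% and at least 1% of replicates passing that level; inconclusive means only one of the two criteria is met; inactive means neither criterion is met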;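 further: 0% = median of the neutral control wells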
Starred values were filed as active, the others as inactive; ? = inconclusive; / = not tested or not shown; + = active, no number; ! = not active in a repeat.

SMILES	Xi reactivation	CASP6 VEID inh	DENV2 CPE rescue	FN deposit inh	CaV13 FRET inh
C[C@@H]1CN([C@@H](C)CO)C(=O)c2cc(NC(=O)NC3CCCCC3)ccc2O[C@@H](C)CCCCO[C@H]1CN(C)C	0	-1	-6	/	/
COc1ccc(CN2C(=O)C(C)Nc3ncnc(N4CCN(c5ccccc5)CC4)c32)cc1 (stereo not drawn)	0	6	?	2	63*!
CCC(=O)N1CC2(CN(C(=O)Nc3ccc(F)cc3)C2)c2c([nH]c3cc(OC)ccc23)[C@@H]1CO	0	0	-9	/	/
COc1ccc(NC(=O)N(C)C[C@@H]2Oc3ccc(NS(=O)(=O)c4cn(C)cn4)cc3CC(=O)N([C@H](C)CO)C[C@@H]2C)cc1	0	1	77*	-19	/
COc1ccc2c3c(n(C)c2c1)[C@H](CO)N(C(C)=O)CC31CCN(Cc2nccs2)CC1	0	/	-6	/	/
COc1ccc(S(=O)(=O)N(C)C[C@@H]2OCCCC[C@@H](C)Oc3ccc(NC(=O)c4ccccc4)cc3C(=O)N([C@@H](C)CO)C[C@@H]2C)cc1	0	0	29*	/	/
C[C@H]1CN([C@@H](C)CO)C(=O)c2cc(NS(=O)(=O)c3ccc(F)cc3)ccc2O[C@H]1CN(C)C(=O)Nc1ccccc1	0	1	27*	-4	/
COc1cccc(-c2ccc(C3[C@H]4CNC[C@@H]3N4C(=O)Nc3ccc(C(F)(F)F)cc3)cc2)c1 (stereo partly drawn)	0	/	33*!	-5	/
CO[C@@H]1CN(C)C(=O)c2ccc(NC(=O)C3CC3)cc2OC[C@@H](C)N(C)C[C@H]1C	0	99*	-9	-17	/
N#Cc1c(SCC(=O)Nc2ccc(Cl)cc2Cl)sc2c(O)cc(=O)[nH]c12	0	40*	-6	-14	-1
CC(Oc1ccccc1)C(=O)Nc1cccc(NC(=O)c2ccco2)c1 (stereo not drawn)	0	39*	2	-13	-2
C[C@@H]1CN([C@H](C)CO)C(=O)c2cc(NC(=O)Nc3ccc(F)cc3)ccc2O[C@@H](C)CCCCO[C@H]1CN(C)C	-1	2	42*	/	/
COc1ccc(S(=O)(=O)N2CC[C@H]3[C@H](CO)Nc4ccc(C#Cc5ccccc5OC)cc4[C@H]32)cc1	0	1	-8	18	/
Cc1ccccc1C[n+]1cccc2ccccc21	0	-3	31*	-9	-7
COc1ccccc1NS(=O)(=O)c1cc(NC(=O)CCNC(C)=O)ccc1C	0	-3	-1	-6	151*
CC(=O)NC1=C(NC2CCS(=O)(=O)C2)C(=O)c2ccccc2C1=O (stereo not drawn)	0	/	/	7	-2
C[C@@H]1CN([C@@H](C)CO)S(=O)(=O)c2ccc(-c3ccncc3)cc2O[C@H]1CN(C)C(=O)c1cccc(F)c1	0	-2	-1	-8	/
CCS(=O)(=O)N1CC2(CN(Cc3ccccc3F)[C@@H](CO)c3[nH]c4cc(OC)ccc4c32)C1	0	4	20*	-16	/
C/C(=N\NC(=O)CC#N)c1cc2ccc(O)cc2oc1=O	0	-1	-9	0	+
CC(C)NC(=O)Nc1ccc2c(c1)C(=O)N([C@@H](C)CO)C[C@@H](C)[C@@H](CN(C)Cc1ccc(Oc3ccccc3)cc1)O2	-1	-2	0	13	/
Nc1ccccc1Sc1ccc(C(=O)c2ccccc2C(=O)O)cc1[N+](=O)[O-]	0	46*	-1	4	-7
CN(C)C(=O)C[C@H]1CC[C@H]2[C@@H](COc3ccc(NC(=O)Nc4cccc(Cl)c4)cc3C(=O)N2C)O1	0	0	-10	-7	/
O=C(O)CSc1cc(NS(=O)(=O)c2ccc(Cl)cc2)c2ccccc2c1O	0	96*	-2	6	-18
C[C@@H]1CN([C@H](C)CO)C(=O)c2cc(NC(=O)Nc3cccc4ccccc34)ccc2O[C@@H]1CN(C)Cc1ccc(-c2ccccc2)cc1	0	-1	5	/	/
COCCN(C(=O)COC(=O)/C=C/c1ccc(C)o1)c1c(N)n(Cc2ccccc2)c(=O)[nH]c1=O	0	4	-1	/	/
SMILES	Xi reactivation	CASP6 VEID inh	DENV2 CPE rescue	FN deposit inh	CaV13 FRET inh
CC(C)c1ccc(S(=O)(=O)N2CCN(CC(=O)Nc3ccc(Cl)cc3F)CC2)cc1	0	-3	-6	-1	-2
Clc1cccc(C2=NOC(c3nnc(-c4ccccc4)o3)C2)c1 (stereo not drawn)	0	1	35*	3	-11
CS(=O)(=O)c1ccc(Nc2nc(C(N)COCc3ccccc3)cs2)cc1 (stereo not drawn)	0	46*	-4	7	-6
C[C@H](CO)N1C[C@H](C)[C@@H](CN(C)C(=O)Nc2ccc(C(F)(F)F)cc2)Oc2ccc(NC(=O)CCCCCC(=O)Nc3ccccc3N)cc2C1=O	0	/	/	16	/
CCCCNC(=O)C1C(c2ccc(C(F)(F)F)cc2)=Nc2ccccc2N1C(C)=O (stereo not drawn)	0	2	3	-1	-16
O=C(N[C@H](Cc1ccccc1)C(=O)NC1CCCCC1)[C@H]1O[C@@H](n2ccc(=O)[nH]c2=O)[C@H](O)[C@@H]1O	0	-3	28*	3	-3
COCCNc1nc(-c2ccc(OC)cc2)c(-c2ccc(OC)cc2)s1	0	92*	0	3	1
COc1cc(CN2[C@@H]3CNC[C@H]2C3c2ccc(/C=C/c3ccccc3)cc2)cc(OC)c1 (stereo partly drawn)	0	/	?	-3	/
C#CCNC(=O)C[C@@H]1C[C@@]2(C(=O)OCC)CCC=C2N(Cc2cccc3ccccc23)C1=O	0	3	0	-7	-1
N#C[C@H]1[C@H](c2ccccc2-c2ccccc2)[C@@H](CO)N1C(=O)Cc1cccnc1	0	-1	35*	-10	/
Cc1ccc(-c2csc3nc(-c4ccncc4)[nH]c(=O)c23)cc1	0	-1	10	7	0
C[C@@H]1CN([C@@H](C)CO)C(=O)c2cccc(NS(=O)(=O)c3cccs3)c2O[C@H]1CN(C)S(=O)(=O)c1ccccc1	-1	-3	9	-4	/
CN(C)CCCNc1oc(-c2ccccc2Cl)nc1S(=O)(=O)c1ccccc1	0	-7	5	/	-5
O=C1C2C3C=CC(CC3)C2C(=O)N1c1nccs1 (stereo not drawn)	0	67*	3	2	-4
C[C@@H]1CN([C@@H](C)CO)C(=O)Cc2cc(N(C)C)ccc2O[C@H]1CN(C)S(=O)(=O)c1ccc(F)cc1	-1	3	-8	/	/
CS(=O)(=O)N1[C@H](C#N)[C@H](c2ccccc2-c2ccc(F)cc2)[C@H]1CO	0	-1	-13	-13	/
CNC[C@@H]1Oc2ccccc2C(=O)N(C)C[C@H]1C	0	/	/	2	/
COc1cc2c(ccc3cc(OC)c(OC)c(O)c32)cc1O	/	86*	-1	/	/
COc1cc(SC)ccc1C(=O)OC(C)C(=O)NC1CCCC1 (stereo not drawn)	0	38*	?	2	-5
